20 compounds from ChEMBL document CHEMBL4725261, “Design, synthesis and evaluation of carbamate-linked uridyl-based inhibitors of human ST6Gal I” (Bioorg Med Chem, 2020) can be followed below.

What is called Kd is the concentration at which binding is half-saturated. Read a high Kd as weaker binding. One may read the Ki as a measure of affinity in units of concentration, obtained from inhibition or displacement.

In data set [1] the target is T1, Beta-galactoside alpha-2,6-sialyltransferase 1 (Homo sapiens, UniProt P15907).
T1 sequence (P15907 whole entry): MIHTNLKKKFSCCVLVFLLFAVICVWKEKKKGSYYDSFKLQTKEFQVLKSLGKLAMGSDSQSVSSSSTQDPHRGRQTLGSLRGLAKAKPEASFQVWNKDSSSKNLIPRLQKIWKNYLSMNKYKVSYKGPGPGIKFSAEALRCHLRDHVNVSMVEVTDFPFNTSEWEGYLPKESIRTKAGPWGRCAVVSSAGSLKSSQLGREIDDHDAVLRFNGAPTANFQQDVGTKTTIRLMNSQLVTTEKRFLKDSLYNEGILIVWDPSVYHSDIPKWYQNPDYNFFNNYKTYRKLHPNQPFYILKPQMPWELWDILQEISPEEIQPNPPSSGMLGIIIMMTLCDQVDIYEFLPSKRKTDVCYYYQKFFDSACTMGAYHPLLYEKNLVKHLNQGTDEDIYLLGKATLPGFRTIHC
The data set is described as follows: Displacement of fluorescent probe from human ST6Gal-1 by fluorescence polarization assay. A general note: Fluorescence polarisation rises when a labelled molecule tumbles more slowly, as on binding a larger partner.

Another data set has as its system MIA PaCa-2. The data set is described as follows: Cytotoxicity against human MIA PaCa-2 cells assessed as reduction in cell viability at 200 uM after 24 to 48 hrs by MTS assay. The class given is cell-based. The conditions noted are these: mia paca-2, 200 µM, time 24-48 hrs.
Data set [2] addresses T1, Beta-galactoside alpha-2,6-sialyltransferase 1. The data set is described as follows: Inhibition of recombinant human N-terminal 6His-tagged ST6Gal-1 (Glu44 to Cys406 residues). The procedure, abridged:
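Recombinant human ST6Gal I activity was measured in a luminescence microplate assay, and inhibition was expressed as Ki.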

For data set [3], the target named is T2, Beta-galactoside alpha-2,6-sialyltransferase 1 (Rattus norvegicus, UniProt P13721).
T2 sequence (P13721 whole entry): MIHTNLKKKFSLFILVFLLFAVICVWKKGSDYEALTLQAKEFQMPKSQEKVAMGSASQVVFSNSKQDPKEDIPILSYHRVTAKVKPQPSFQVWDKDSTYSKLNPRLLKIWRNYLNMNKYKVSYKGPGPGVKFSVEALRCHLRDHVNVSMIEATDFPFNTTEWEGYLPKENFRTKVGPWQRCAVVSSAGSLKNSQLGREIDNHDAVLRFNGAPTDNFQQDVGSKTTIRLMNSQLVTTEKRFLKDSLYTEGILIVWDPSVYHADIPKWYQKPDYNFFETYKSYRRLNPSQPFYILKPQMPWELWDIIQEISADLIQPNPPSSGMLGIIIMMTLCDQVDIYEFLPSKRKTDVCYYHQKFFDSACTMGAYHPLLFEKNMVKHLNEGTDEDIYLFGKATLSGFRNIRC
The data set is described as follows: Inhibition of rat liver ST6Gal-1 using […] measured up to 20 mins by HPLC analysis.

The target in data set [4] is T2, Beta-galactoside alpha-2,6-sialyltransferase 1. The data set is described as follows: Inhibition of rat liver ST6Gal-1 by HPLC-based assay.

For the compound `Nc1ccn([C@@H]2O[C@H](COP(=O)(O)O[C@H](c3cccc(NC(=O)c4ccc(C(=O)O)c(-c5c6ccc(=O)cc-6oc6cc(O)ccc56)c4)c3)P(=O)(O)O)[C@@H](O)[C@H]2O)c(=O)n1`, in data set [1], binding was put at a Kd of 0.009 µM.
For `O=C(NC[C@H]1O[C@@H](n2ccc(=O)[nH]c2=O)[C@H](O)[C@@H]1O)OC(c1cc2ccccc2s1)P(=O)([O-])[O-].[Na+].[Na+]` (stereo in doubt; 28k-(s)), in the data set on MIA PaCa-2, the Activity entry is recorded as “Non-Toxic”. Also, the Ki in data set [2] was 8.5 µM.
In the case of `O=C(NC[C@H]1O[C@@H](n2ccc(=O)[nH]c2=O)[C@H](O)[C@@H]1O)OC(c1cccc(F)c1)P(=O)([O-])[O-].[Na+].[Na+]` (stereo in doubt; 28d-(s)), the Activity result in the data set with MIA PaCa-2 is reported as “Non-Toxic”. Also, the inhibitory constant (Ki) in data set [2] was 19.2 µM.
`Nc1ccn([C@@H]2O[C@H](COP(=O)(O)O[C@@H](c3cccc(Oc4ccccc4)c3)P(=O)(O)O)[C@@H](O)[C@H]2O)c(=O)n1`: in data set [3], the Ki turned out to be 0.07 µM.
For `COc1ccc(C(OC(=O)NC[C@H]2O[C@@H](n3ccc(=O)[nH]c3=O)[C@H](O)[C@@H]2O)P(=O)([O-])[O-])cc1OC1CCCC1.[Na+].[Na+]` (stereo in doubt; 28h-(s)), the Activity result in the data set on MIA PaCa-2 is given as “Non-Toxic”.
As to `CCCOc1cccc(C(OC(=O)NC[C@H]2O[C@@H](n3ccc(=O)[nH]c3=O)[C@H](O)[C@@H]2O)P(=O)(O)O)c1` (stereo in doubt; 28e-(l)), in data set [2], the Ki came out at 20.3 µM.
In the case of `O=C(NC[C@H]1O[C@@H](n2ccc(=O)[nH]c2=O)[C@H](O)[C@@H]1O)OC(c1ccc(F)c(Oc2ccccc2)c1)P(=O)([O-])[O-].[Na+].[Na+]` (stereo in doubt; 28b-(s)), the Activity entry in the data set with MIA PaCa-2 is listed as “Non-Toxic”.
With `CC(=O)N[C@H]1[C@@H](Oc2ccccc2)OC([C@@H](OP(=O)(O)OC[C@H]2O[C@@H](n3ccc(N)nc3=O)[C@H](O)[C@@H]2O)P(=O)(O)O)=C[C@@H]1O`, in data set [4], the affinity corresponds to a Ki of 0.029 µM.
As to `O=C(NC[C@H]1O[C@@H](n2ccc(=O)[nH]c2=O)[C@H](O)[C@@H]1O)OC(c1ccc(OC2CCCC2)cc1)P(=O)(O)O` (stereo in doubt; 28i-(l)), in data set [2], the Ki was 11.5 µM.
As for `O=C(NC[C@H]1O[C@@H](n2ccc(=O)[nH]c2=O)[C@H](O)[C@@H]1O)OC(c1ccc(F)cc1)P(=O)([O-])[O-].[Na+].[Na+]` (stereo in doubt; 28c-(s)), the Activity entry in the data set with MIA PaCa-2 was “Non-Toxic”. The Ki in data set [2] is 306 µM.
In the case of `COc1ccc(C(OC(=O)NC[C@H]2O[C@@H](n3ccc(=O)[nH]c3=O)[C@H](O)[C@@H]2O)P(=O)([O-])[O-])cc1.[Na+].[Na+]` (stereo in doubt; 28g-(s)), the Activity entry in the data set with MIA PaCa-2 was “Non-Toxic”.
The same measure, in the same setting: in the case of `O=C(NC[C@H]1O[C@@H](n2ccc(=O)[nH]c2=O)[C@H](O)[C@@H]1O)OC(c1cccc(Oc2ccccc2)c1)P(=O)([O-])[O-].[Na+].[Na+]` (stereo in doubt; 28a-(s)) it was “Non-Toxic”.
The same measure, in the same setting: in the case of `O=C(NC[C@H]1O[C@@H](n2ccc(=O)[nH]c2=O)[C@H](O)[C@@H]1O)OC(c1csc2ccccc12)P(=O)([O-])[O-].[Na+].[Na+]` (stereo in doubt; 28l-(s)) it was “Non-Toxic”.
In the case of `Nc1ccn([C@@H]2O[C@H](COP(=O)(O)O[C@@H](c3cccc(NC(=O)c4ccc(C(=O)O)c(-c5c6ccc(=O)cc-6oc6cc(O)ccc56)c4)c3)P(=O)(O)O)[C@@H](O)[C@H]2O)c(=O)n1`, the Kd in data set [1] was found to be 0.022 µM.
Regarding `CCCOc1cccc(C(OC(=O)NC[C@H]2O[C@@H](n3ccc(=O)[nH]c3=O)[C@H](O)[C@@H]2O)P(=O)([O-])[O-])c1.[Na+].[Na+]` (stereo in doubt; 28e-(s)), the Activity entry in the data set with MIA PaCa-2 was “Non-Toxic”.
Take `O=C(NC[C@H]1O[C@@H](n2ccc(=O)[nH]c2=O)[C@H](O)[C@@H]1O)OC(c1ccc(OC2CCCC2)cc1)P(=O)([O-])[O-].[Na+].[Na+]` (stereo in doubt; 28i-(s)): in the data set with MIA PaCa-2, the Activity entry was “Non-Toxic”. Besides, in data set [2], the Ki worked out at 55.5 µM.
For `COc1cccc(C(OC(=O)NC[C@H]2O[C@@H](n3ccc(=O)[nH]c3=O)[C@H](O)[C@@H]2O)P(=O)([O-])[O-])c1.[Na+].[Na+]` (stereo in doubt; 28f-(s)), the Activity result in the data set on MIA PaCa-2 is reported as “Non-Toxic”.
On the same count and under the same terms, in the case of `Nc1ccn([C@@H]2O[C@H](CNC(=O)OC(c3cccc(Oc4ccccc4)c3)P(=O)([O-])[O-])[C@@H](O)[C@H]2O)c(=O)n1.[Na+].[Na+]` (stereo in doubt; 30-(s)) it was “Non-Toxic”; in that of `O=C(NC[C@H]1O[C@@H](n2ccc(=O)[nH]c2=O)[C@H](O)[C@@H]1O)OC(c1ccccc1)P(=O)([O-])[O-].[Na+].[Na+]` (stereo in doubt; 28j-(s)), “Non-Toxic”.
Consider `O=C(NC[C@H]1O[C@@H](n2ccc(=O)[nH]c2=O)[C@H](O)[C@@H]1O)OC(c1ccc(F)cc1)P(=O)(O)O` (stereo in doubt; 28c-(l)), for which the Ki in data set [2] is 1.1 µM.
